Experimental data as given in ChEMBL document CHEMBL1154452, “First synthesis of novel spin-labeled derivatives of camptothecin as potential antineoplastic agents” (Eur J Med Chem, 2008).

Key:
[1] = Stability in human plasma assessed as level of lactone form of compound after 2 hrs by HPLC; format: ADME, cell-free; details: read-out: Activity
Summary of the method: (§1)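 Incubated in plasma at 37 °C; aliquots taken at 2, 4, 6, 8 and 24 h. Protein precipitated with cold acetonitrile (-20 °C) and removed by centrifugation. Supernatant stored at -20 °C, then analysed by C-18 HPLC (methanol/water/0.1% acetic acid) with detection at 254 nm. Percent lactone = lactone level at each time point relative to t = 0 h.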

[2] = Stability in human plasma assessed as level of lactone form of compound after 4 hrs by HPLC; format: ADME, cell-free; details: read-out: Activity; summary of the method: as §1
[3] = Stability in human plasma assessed as level of lactone form of compound after 6 hrs by HPLC; format: ADME, cell-free; details: read-out: Activity; summary of the method: as §1
[4] = Stability in human plasma assessed as level of lactone form of compound after 8 hrs by HPLC; format: ADME, cell-free; details: read-out: Activity; summary of the method: as §1
[5] = Stability in human plasma assessed as level of lactone form of compound after 24 hrs by HPLC; format: ADME, cell-free; details: read-out: Activity; summary of the method: as §1
[6] = Stability in mouse plasma assessed as level of lactone form of compound after 2 hrs by HPLC; format: ADME, cell-free; details: read-out: Activity; summary of the method: as §1
[7] = Stability in mouse plasma assessed as level of lactone form of compound after 4 hrs by HPLC; format: ADME, cell-free; details: read-out: Activity; summary of the method: as §1
[8] = Stability in mouse plasma assessed as level of lactone form of compound after 6 hrs by HPLC; format: ADME, cell-free; details: read-out: Activity; summary of the method: as §1
[9] = Stability in mouse plasma assessed as level of lactone form of compound after 8 hrs by HPLC; format: ADME, cell-free; details: read-out: Activity; summary of the method: as §1
[10] = Stability in mouse plasma assessed as level of lactone form of compound after 24 hrs by HPLC; format: ADME, cell-free; details: read-out: Activity; summary of the method: as §1
T-24 = experiment: Growth inhibition of human T24 cells after 4 days by MTT assay; format: functional; parameters: concentration or dose not given beside the values
Summary of the method: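 After 4 days, MTT (5 mg/mL solution) added, 4 h further incubation, formazan dissolved in DMSO, absorbance read at 570 nm. Survival expressed as percent of untreated control wells; inhibition rates derived.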

Row | Compound | remaining at 2 h [1] [%] | remaining at 4 h [2] [%] | remaining at 6 h [3] [%] | remaining at 8 h [4] [%] | remaining at 24 h [5] [%] | remaining at 2 h [6] [%] | remaining at 4 h [7] [%] | remaining at 6 h [8] [%] | remaining at 8 h [9] [%] | remaining at 24 h [10] [%] | inhibition (INH) (T-24) [%]
1 | CC[C@@]1(OC(=O)CNC(=O)C2=CC(C)(C)N(O)C2(C)C)C(=O)OCc2c1cc1n(c2=O)Cc2cc3ccccc3nc2-1 | 78.7 | 65.2 | 56.1 | 34.4 | 7.8 | 76.3 | 57.6 | 43.9 | 31.8 | 10.8 | 34.5
2 | CC[C@@]1(OC(=O)[C@H](CC(C)C)NC(=O)C2=CC(C)(C)N(O)C2(C)C)C(=O)OCc2c1cc1n(c2=O)Cc2cc3ccccc3nc2-1 | – | – | – | – | – | – | – | – | – | – | 16.4
3 | CC[C@@]1(OC(=O)[C@H](C)NC(=O)C2=CC(C)(C)N(O)C2(C)C)C(=O)OCc2c1cc1n(c2=O)Cc2cc3ccccc3nc2-1 | – | – | – | – | – | – | – | – | – | – | 25.9
4 | CC[C@@]1(OC(=O)[C@H](Cc2ccccc2)NC(=O)C2=CC(C)(C)N(O)C2(C)C)C(=O)OCc2c1cc1n(c2=O)Cc2cc3ccccc3nc2-1 | – | – | – | – | – | – | – | – | – | – | 26.4
5 | CC[C@@]1(OC(=O)[C@H](CCSC)NC(=O)C2=CC(C)(C)N(O)C2(C)C)C(=O)OCc2c1cc1n(c2=O)Cc2cc3ccccc3nc2-1 | – | – | – | – | – | – | – | – | – | – | 25.5
6 | CC[C@@]1(O)C(=O)OCc2c1cc1n(c2=O)Cc2cc3ccccc3nc2-1 [CAMPTOTHECIN] | 61.4 | 28.4 | 19.4 | 14.6 | 3.8 | 55.1 | 40.5 | 24.5 | 10.9 | 5.3 | 15.4
7 | CCc1c2c(nc3ccc(OC(=O)N4CCC(N5CCCCC5)CC4)cc13)-c1cc3c(c(=O)n1C2)COC(=O)[C@]3(O)CC [IRINOTECAN] | – | – | – | – | – | – | – | – | – | – | 23.8
